Compounds with a hit are over-represented: about 2.6% of the library has one in this group of screens.
MITF act = increases MITF-driven TRPM1 promoter luciferase signal; 300,000 compounds, 0.75% hits; SK-MEL-5 TRPM1-promoter luciferase, 24 h; % of positive control, neutral wells = 0; activation, % at 12.5 µM; AID 588334;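 active = mean activation of at least 80% with every replicate also reaching 80%; inconclusive = mean reaches 80% but some replicate falls short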;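 note: 0% = neutral control wells and 100% = parthenolide positive control wells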
Wnt bcat act = activates Wnt/beta-catenin signaling in a reporter cell assay | activator, plate reader | activation, % at 9.35 µM | 300,000 compounds, 1.2% hits; in the data active = activation above about 30%, passing the limit was not always enough; inconclusive = no clear call, values can overlap the other calls;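 note: 0% = neutral control wells and 100% = positive control wells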
Vif inh = blocks HIV Vif function. AID 602346. 340,000 compounds, 0.35% hits. inhibition, % at 7.49 µM. HEK293T cells, Vif self-association by quenched fluorescence, imaging, 24 h; in the data active = inhibition above about 50%, passing the limit was not always enough; inconclusive = no clear call, values can overlap the other calls; inactive = below about 31%
esBAF inh = inhibitors of esBAF chromatin remodeling in mouse ES cells; Bmi1-luciferase knock-in reporter, 24 h; 100% = twice the neutral-well signal; reporter increase, % at 12.5 µM; 350,000 compounds, 2% hits; in the data active = activation above about 40%; inconclusive = no clear call, values can overlap the other calls;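 note: 0% = median of the plate's neutral control wells and 100% = double that signal; a rise in the Bmi1 reporter signal indicates esBAF inhibition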
XiGFP reactiv = X-chromosome reactivation activator; 360,000 compounds, 0.055% hits; AID 743238; XiGFP mouse fibroblasts, % GFP-positive cells imaging, 3 d; cells co-treated with 5-aza-dC sensitizer; scaled so ellipticine positive control = 100%; activation, % at 7.58 µM;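 active = mean normalized replicate activation at least 10% and every replicate at or above 10%; inconclusive = only one of the two criteria met; inactive = mean below 10% and not all replicates reach 10%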;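 note: 0% = median of on-plate neutral control wells and 100% = ellipticine 6 µM median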
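Assay system: SV40-immortalized XiGFP fibroblast cells, line 68-5-11; buffer or medium: DMEM plus 5-aza-dC sensitizer; compound: one concentration, pinned; timing: compounds 3 days, fix/stain 15 min at room temperature; benchmarks: positive control ellipticine, 6 µM final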
Numbers without * were called inactive; u = inconclusive; x = no result shown.

SMILES	MITF act	Wnt bcat act	Vif inh	esBAF inh	XiGFP reactiv
NNC(=O)c1ccc(COc2ccc3ccccc3c2)cc1	30	33*	13	x	0
Cc1c(C(=O)NCc2cccnc2)sc2nc(-c3ccc(F)cc3)cn12	x	0	-4	66*	0
Cc1cc(OCC(=O)Nc2ccc3c(c2)OCCO3)cc(C)c1Cl	-9	-2	-10	x	x
COc1ccc(-c2cnc3c(-c4ccc(F)cc4)cnn3c2N)cc1	59	43*	2	u	0
COc1cc(CNc2ccc(N3CCN(C(C)=O)CC3)cc2)ccc1OCc1ccccc1	-7	40*	2	x	0
CCOc1ccc(N=CC2=C(O)CC(C)(C)CC2=O)cc1	29	-2	17	48*	x
Oc1ccc(Cl)cc1C=Nc1ccc(Br)cc1	-7	-2	1	x	0
CC(=O)N1CCN(c2ccc(NC(=O)c3cc4ccccc4o3)cc2)CC1	8	3	-4	4	0
CCN(CC)c1ccc(NC(=O)c2cccnc2)cc1	57	37*	x	32	x
CCC(=O)N1C[C@H](C)[C@@H](OC)CN(C)C(=O)c2ccc(NC(=O)COC)cc2OC[C@H]1C	x	x	x	-1	0
COC(=O)c1ccc(CSc2nnc(NC(=O)C3CC(=O)N(Cc4ccc(C)cc4)C3)s2)cc1 (centres undefined)	-19	-3	0	-4	0
COCCNC(=O)C[C@H]1CC[C@H]2[C@@H](COC[C@@H](O)CN2S(=O)(=O)c2ccccc2C)O1	x	x	x	-1	0
Cc1cc(NC(=S)NC(=O)CC(C)C)ccc1Br	57	9	-3	58*	x
Cc1c(C(=O)NCCCN2CCOCC2)sc2nc(-c3ccc(F)cc3)cn12	24	x	-6	16	x
N#CC(C(=O)NCCc1ccccc1)c1nc2ccccc2nc1N1CCOCC1 (centres undefined)	1	x	64*	-5	x
CC(=O)Nc1cccc(OCCCNC(=O)c2ccc(F)cc2)c1	14	14	3	5	0
N/C(=N\OC(=O)c1cccc(Cl)c1)c1ccncc1	44	0	0	x	0
CC1(C)CC(=O)c2sc(NC(=O)c3cccs3)nc2C1	9	x	x	x	x
CCN(C(=O)c1cc2c(=O)n3cccc(C)c3nc2s1)C1CCCCC1	24	-2	-9	67*	1
Cc1cccc(OCCn2c(=O)sc3ccccc32)c1	91*	x	-1	68*	x
C=CCNC(=O)C1CC1(c1cccc(C)c1)c1cccc(C)c1 (centres undefined)	x	42*	-6	x	0
O=C(CC(=O)c1ccccc1)Nc1ccc(Cl)cc1	111*	14	5	u	0
COc1ccc(C)cc1-n1nnnc1SCc1nc2ccccc2s1	x	24	-12	57*	x
CCOC(=O)CSc1ccc(-c2nc3cc(C)c(C)cc3[nH]2)cn1	30	x	8	-1	x
O=C(O)CC(C(=O)O)n1nc(-c2ccccc2)cc1-c1ccccc1 (centres undefined)	3	x	8	58*	x
SMILES	MITF act	Wnt bcat act	Vif inh	esBAF inh	XiGFP reactiv
C[C@@H]1CN([C@@H](C)CO)C(=O)c2cc(C#CCc3ccccc3)cnc2O[C@@H]1CN(C)C(=O)Cc1cccnc1	x	x	x	-5	0
O=C(c1cc(COc2ccc(F)cc2Cl)on1)N1CC2C[C@@H]3CC1C[C@H](C2)C3	38	15	6	59*	0
N/C(=N\OC(=O)c1ccc(Br)cc1)c1ccccc1	70	x	13	-47	x
COc1ccc(/C=C/C(=O)c2ccccc2)cc1COc1ccc(F)cc1	13	1	5	x	x
O=C1/C(=C/c2ccccc2)CCCc2ccccc21	x	29	2	49*	x
O=c1[nH]nc(-c2ccc(NCCO)c([N+](=O)[O-])c2)c2ccccc12	5	4	56*	2	0
CCCN1C[C@@H](C)[C@@H](OC)CN(C)C(=O)c2cc(NC(=O)c3ccccc3F)ccc2OC[C@@H]1C	x	x	x	-4	0
CCN(CC)S(=O)(=O)c1cccc(-c2nc3n(n2)Cc2ccccc2-3)c1	-16	-2	-8	75*	x
O=C1/C(=C/c2cccs2)CCC/C1=C\c1cccs1	77	36*	-4	60*	0
CSc1nnc(NC(=O)c2cc3ccccc3oc2=O)s1	x	-1	13	54*	0
O=C(Cc1ccc(Cl)cc1)Nc1ccc(NC(=O)c2ccccc2)cc1	14	-4	8	x	0
COc1ccc(N2CCN(c3cnc4ccccc4n3)CC2)cc1	97*	10	0	53*	0
COc1ccc(C2=NN(CN3C(=O)C(=O)c4ccccc43)C(c3ccc(OC)cc3)C2)cc1 (centres undefined)	56	54*	-7	x	0
CCCNC(=O)N1CCC2(CC1)CN(C(=O)NC1CCCC1)[C@@H](CO)c1[nH]c3cc(OC)ccc3c12	x	x	x	x	0
COc1ccc(-n2nnnc2SCc2nc3ccccc3s2)cc1	30	x	26	71*	x
Cc1cc(C)n(-c2cc(C(C)(C)C)nc3c(-c4ccc(Cl)cc4)cnn23)n1	29	x	1	17	x
COCC(=O)Nc1ccc2c(c1)[C@H]1C[C@H](CC(=O)NC3CCCCC3)O[C@@H](CO)[C@H]1O2	x	x	x	2	0
COc1cc(Cl)ccc1OCc1cc(C(=O)N2C[C@@H]3CCC[C@H]2C3)no1	58	38*	-11	92*	0
CCC(=O)Nc1ccc(-c2cc3ccccc3oc2=O)cc1	43	x	29	x	0
O=C(CN1C(=O)NC2(CCCCCC2)C1=O)c1ccc(Cl)cc1	56	15	-1	52*	0
O=C(Nc1nc(-c2ccc(F)cc2)cs1)C1CCCO1 (centres undefined)	85*	45*	2	x	1
Cc1ccccc1NC(=O)c1sc2nc(N3CCOCC3)c3c(c2c1N)CCCC3	51	3	1	54*	0
Cc1ccc(NC(=O)c2nnn(-c3ccc4c(c3)OCCO4)c2N)cc1	99*	15	-13	70*	0
FC(F)Oc1ccc(N=C2SCC3CCCCN23)cc1 (centres undefined)	94*	26	-2	75*	x
CCNC(=O)C[C@@H]1CC[C@@H]2[C@H](COC[C@H](O)CN2C(=O)Nc2ccc(C(F)(F)F)cc2)O1	x	x	x	-1	0
SMILES	MITF act	Wnt bcat act	Vif inh	esBAF inh	XiGFP reactiv
COc1cccc2c1C(=O)c1c(O)c3c(c(O)c1C2=O)C[C@@](O)(C(=O)CO)C[C@@H]3OC1CC(N)C(O)C(C)O1 (some centres undefined)	x	-10	-6	x	2
CCOc1cc(/C=N/NC(=O)N/N=C/c2ccc(O)c(OCC)c2)ccc1O	x	49*	x	x	0
O=C(C[C@@H]1CC[C@H]2[C@@H](COC[C@@H](O)CN2CC2CCCC2)O1)NCC1CC1	x	x	x	x	0
Cc1ccc(-n2nc3ccc(NC(=O)C(C)C)cc3n2)cc1	111*	-4	-1	100*	0
CCN(CC)C(=O)c1ccc(COc2ccccc2Br)o1	25	x	34	73*	x
Cc1ccc2sc(NC(=O)C3CC3)nc2c1C	37	22	-4	63*	0

Screening results from PubChem.
